# Screening results: PubChem BioAssay, Broad Institute
# E-selectin induc: induces E-selectin expression in human endothelial cells; P16581; HUVEC E-selectin immunofluorescence imaging; normalized: neutral wells 0, TNF-alpha wells 100; activation, % at 7.58 µM; 260,000 compounds, 0.37% hits; AID 686992;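 active means mean E-selectin-positive cell signal at least 10% of the positive control, reached in at least 60% of replicates, without over 20% cell loss; inconclusive means no rule given, readout overlaps actives, possibly toxicity-flagged; inactive means the rest, including those meeting only one limit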
# Target sequence (P16581 whole entry, looked up): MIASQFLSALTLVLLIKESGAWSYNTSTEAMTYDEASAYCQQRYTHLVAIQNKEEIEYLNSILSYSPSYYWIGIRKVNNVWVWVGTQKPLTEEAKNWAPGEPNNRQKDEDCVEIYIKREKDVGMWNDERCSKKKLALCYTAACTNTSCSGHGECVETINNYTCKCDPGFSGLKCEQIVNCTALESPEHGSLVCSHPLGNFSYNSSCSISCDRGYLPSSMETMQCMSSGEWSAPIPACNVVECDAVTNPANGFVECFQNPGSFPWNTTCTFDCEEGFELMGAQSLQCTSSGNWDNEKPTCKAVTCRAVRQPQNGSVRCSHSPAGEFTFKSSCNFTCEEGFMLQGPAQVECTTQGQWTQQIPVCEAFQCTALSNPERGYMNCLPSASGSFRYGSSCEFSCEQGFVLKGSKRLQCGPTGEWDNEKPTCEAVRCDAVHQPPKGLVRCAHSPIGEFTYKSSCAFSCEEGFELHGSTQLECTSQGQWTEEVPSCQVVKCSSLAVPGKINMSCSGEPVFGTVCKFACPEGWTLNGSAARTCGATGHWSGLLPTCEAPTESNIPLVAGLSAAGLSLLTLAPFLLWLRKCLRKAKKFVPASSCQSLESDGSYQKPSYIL
#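 Assay system: HUVEC, human umbilical vein endothelial cells / Amount: 3,000 HUVEC/well / Controls: TNF-alpha positive control, DMSO neutral control / Compound dosing: single concentration / Medium: EGM-2 over gelatin coat / Evaluation: percent E-selectin-positive cells / Signal: immunofluorescence imaging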
# DENV2 CPE rescue: protects cells from dengue virus 2 cytopathic effect; CPE inhibition, % at 9.99 µM; AID 651640; 350,000 compounds, 1.7% hits; DENV2-infected cells, cytopathic effect rescue, plate reader; in the data active means CPE inhibition above about 20%, passing the limit was not always enough; inconclusive means no clear call, values can overlap the other calls; tested in BHK-21 cells
# SIRT5 inh: sirtuin-5 (human) deacylase inhibition | Q9NXA8 | 330,000 compounds, 1.1% hits | AID 652115 | inhibition, % at 15 µM | Purified SirT5, succinyl-peptide AMC, trypsin-coupled fluorescence; in the data active means inhibition above about 15%; inconclusive means no clear call, values can overlap the other calls
# Hits are given with their value; . = inactive; ? = inconclusive; / = no result shown; ! = a repeat was not active. Most compounds without a hit are left out; they make up all but 2.8% or so of the library.
SMILES,E-selectin induc,DENV2 CPE rescue,SIRT5 inh
CCC(=O)N1[C@H](CO)[C@H](c2ccc(C3=CCCCC3)cc2)[C@H]1CNCC1CCC1,.,.,.
Cc1cc(NC(=O)c2ccno2)no1,.,.,19
CCC(=O)NC[C@H]1[C@H](c2ccc(-c3cccc(F)c3)cc2)[C@@H](CO)N1C(=O)CC,.,.,.
C[C@H]1CCCCO[C@H](CN(C)S(=O)(=O)c2cn(C)cn2)[C@@H](C)CN([C@@H](C)CO)C(=O)c2cc(NS(=O)(=O)c3cn(C)cn3)ccc2O1,.,.,.
CC(/C=N/NC(=O)c1nn(C)c(C)c1Br)=C\c1ccccc1,/,25.0,/
C[C@H]1CN([C@@H](C)CO)C(=O)c2cccc(NC(=O)CCCCCC(=O)Nc3ccccc3N)c2O[C@H]1CN(C)C,.,.,.
O=C(N/C(=C\c1ccc([N+](=O)[O-])cc1)C(=O)N1CCCCC1)c1ccccc1,/,.,16.1
C[C@@H]1CCCCO[C@@H](CN(C)CC2CCCCC2)[C@@H](C)CN([C@H](C)CO)C(=O)c2cc(N(C)C)ccc2O1,.,48.3,.
CCN1[C@@H]2c3ccc(-c4cccc(F)c4)c(=O)n3C[C@@H]2[C@@H](CO)[C@@H]1C(=O)NCCCN(C)C,.,.,.
COc1ccc(NC(=S)NNc2ccc(S(=O)(=O)Nc3ccccc3C(=O)O)cc2[N+](=O)[O-])cc1,/,.,17
CCN1[C@H](C(=O)NCCCN(C)C)[C@@H](CO)[C@@H]2Cn3c(ccc(-c4cccc(F)c4)c3=O)[C@@H]21,.,80,.
CC(C)NC(=O)N[C@H]1CC[C@H](CCNC(=O)C2CCCC2)O[C@@H]1CO,.,?,25
C[C@H](NC(=O)[C@H]1[C@H](CO)[C@H]2Cn3c(cccc3=O)[C@H]2N1CC1CCCCC1)c1ccccc1,.,.,.
CNC[C@@H]1Oc2ncc(C#CC3(O)CCCC3)cc2C(=O)N([C@@H](C)CO)C[C@H]1C,.,.,.
CCOC(=O)c1cn(CC)c2cc(N3CCN(C)CC3)c(F)cc2c1=O,.,?,.
CO[C@H]1CN(C)C(=O)c2ccc(NC(=O)C3CC3)cc2OC[C@H](C)N(CC2CCCC2)C[C@@H]1C,.,.,.
C[C@@H]1CN([C@H](C)CO)C(=O)c2cc(NC(=O)Nc3ccc(C(F)(F)F)cc3)ccc2O[C@@H]1CN(C)Cc1ccc(C(F)(F)F)cc1,.,.,.
C[C@@H]1CCCCO[C@H](CN(C)Cc2ccc3c(c2)OCO3)[C@@H](C)CN([C@H](C)CO)C(=O)c2cc(NC(=O)Cc3ccccc3)ccc2O1,.,.,/
COc1ccc(CN(C)C[C@@H]2OCCCC[C@@H](C)Oc3ccc(NC(=O)Cc4ccccc4)cc3C(=O)N([C@H](C)CO)C[C@H]2C)cc1,.,.,/
Fc1ccc(N2CCN(C3CCC(c4ccccc4)CC3)CC2)cc1 (stereo unspecified),.,.,.
CCCCCN(C(=O)CCC(=O)OCC(=O)c1ccc(C(C)(C)C)cc1)c1c(N)n(CCCC)c(=O)[nH]c1=O,.,.,.
C[C@@H]1CN([C@H](C)CO)C(=O)Cc2cc(NC(=O)C3CC3)ccc2O[C@H]1CN(C)C(=O)Nc1ccc(F)cc1,.,?,.
CO[C@@H]1CN(C)C(=O)c2cc(NS(C)(=O)=O)ccc2OC[C@@H](C)N(C(=O)c2ccc3c(c2)OCO3)C[C@H]1C,.,.,/
O=C(CCN1C(=O)/C(=C\c2ccccc2F)SC1=S)Nc1ccc(C(=O)O)c(O)c1,/,.,.
N#C[C@@H]1[C@@H](c2ccccc2-c2ccccc2F)[C@H](CO)N1C(=O)C1CCOCC1,.,.,.
SMILES,E-selectin induc,DENV2 CPE rescue,SIRT5 inh
C[C@@H]1CCCCO[C@@H](CN(C)C(=O)Cc2ccccc2)[C@@H](C)CN([C@H](C)CO)C(=O)c2cc(NS(=O)(=O)c3ccc(F)cc3)ccc2O1,.,.,.
CCCCC1OC2(C)OC(=N)C1(C#N)C(C#N)(C#N)C2c1ccccc1 (stereo unspecified),/,73,/
CCCN1[C@H](C(=O)NCC)[C@@H](CO)[C@@H]2Cn3c(ccc(/C=C/c4ccccc4)c3=O)[C@@H]21,.,.,.
CCO[C@H]1OC(C(=O)NC2CC2)=C[C@@H](C2CCCCC2)[C@@H]1CCCO,.,23,.
Cn1nnc(NC(=S)NC(=O)c2cccs2)n1,.,.,.
C[C@@H]1CN([C@@H](C)CO)C(=O)c2cc(C#Cc3ccccc3F)cnc2O[C@@H]1CN(C)C(=O)C1CCC1,.,.,.
CCN1CCN(Cc2ccc(NC(=O)c3ccc(C)c(NC(=O)N4CCNC4=O)c3)cc2C(F)(F)F)CC1,.,120!,.
COc1cccc(C(=O)OCCCN(C)C)c1,/,.,15
Cc1ccc(S(=O)(=O)N(C)C[C@@H]2OCCCC[C@H](C)Oc3ccc(NC(=O)NC4CCCCC4)cc3C(=O)N([C@H](C)CO)C[C@H]2C)cc1,.,.,16
C[C@@H]1CN([C@H](C)CO)C(=O)c2cc(C#Cc3ccc(F)cc3)cnc2O[C@@H]1CN(C)C(=O)c1ccccc1F,.,45.0,.
C[C@H](CO)N1C[C@H](C)[C@@H](CN(C)S(=O)(=O)c2cn(C)cn2)Oc2ccc(NC(=O)Nc3ccc(F)cc3)cc2CC1=O,61.1,/,/
C[C@@H]1CCCCO[C@H](CN(C)Cc2ccc(C(=O)O)cc2)[C@H](C)CN([C@H](C)CO)C(=O)c2cc(NC(=O)CCC(F)(F)F)ccc2O1,.,.,.
CC(C)NC(=O)N1[C@H](CO)[C@@H]2c3ccccc3N(C(=O)C3CCC3)C[C@@H]21,.,.,.
Oc1ccc(Cl)cc1CNCc1ccc(Cl)cc1,.,.,.
C/C(=N\NC(=O)c1cc(-c2ccc(C)s2)nc2ccccc12)c1cccnc1,/,?,.
O=C(Nc1cccc(F)c1)N1CCCCN2[C@H](CO)[C@@H](c3ccc(C#CC4CC4)cc3)[C@H]2C1,.,.,.
COc1ccc(S(=O)(=O)N[C@H]2C=C[C@H](CC(=O)NCCc3ccccc3)O[C@H]2CO)cc1,.,.,.
C[C@@H]1CCCCO[C@@H](CN(C)CC2CCCCC2)[C@@H](C)CN([C@H](C)CO)C(=O)c2cc(NC(=O)Nc3ccc(F)cc3)ccc2O1,.,.,.
O=C(NCC(F)(F)F)[C@@H]1[C@@H](CO)[C@@H]2Cn3c(cccc3=O)[C@@H]2N1C(=O)C1CCC1,.,.,.
CN(C)Cc1cn(CC[C@H]2CC[C@@H](NS(=O)(=O)c3ccc(-c4ccccc4)cc3)[C@@H](CO)O2)nn1,.,?,.
C[C@H](CO)N1C[C@H](C)[C@@H](CN(C)S(=O)(=O)c2cn(C)cn2)Oc2ccc(NS(=O)(=O)c3ccc(Cl)cc3)cc2CC1=O,.,?,.
CO[C@H]1CN(C)C(=O)c2ccc(NC(=O)NC(C)C)cc2OC[C@@H](C)NC[C@@H]1C,.,.,.
CO[C@@H]1CN(C)C(=O)c2cc(NC(=O)CC(F)(F)F)ccc2OC[C@H](C)N(S(=O)(=O)c2cn(C)cn2)C[C@@H]1C,.,.,16
CCOC(=O)Cc1csc(NC(=O)c2cc(C)cc(C)c2)n1,/,.,15.9
Cc1nc(C(=O)NC2CCOCC2)sc1C1(C)CC(c2cccc([N+](=O)[O-])c2)=NO1 (stereo unspecified),.,43.8,.
COc1ccc(OC)c(CN2C(=O)CN(S(C)(=O)=O)CC2(C)C(=O)NCc2ccccc2)c1 (stereo unspecified),.,32,.
